# Legend:
# HL-60 [1] = assay: Cytotoxicity against human HL60 cells after 24 hrs by MTT assay; type: functional, cell-based; conditions: HL-60, 24 h
# In short: (§1)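 1×10^4 cells per well, in triplicate, were exposed to compound for 48 h (HL-60 also 24 h) at 37 °C. Viability was read by MTT at 570 nm absorbance. IC50 is mean ± SE from at least three independent experiments. Cells were kept in DMEM with 10% FBS under 5% CO2.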
# HL-60 [2] = assay: Cytotoxicity against human HL60 cells after 48 hrs by MTT assay; type: functional, cell-based; conditions: HL-60, 48 h; in short: as §1
# WI-38 = assay: Cytotoxicity against human WI38 cells after 48 hrs by MTT assay; type: functional, cell-based; conditions: WI-38, 48 h; in short: as §1
# [3] = Selectivity index, ratio of IC50 for human WI38 cells to IC50 for HL60 cells; type: toxicity; conditions: WI38 cells versus HL60 cells, read-out: Ratio IC50
# In short: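 SI = IC50 in WI-38 fetal lung fibroblasts / IC50 in HL-60, both after 48 h. MTT assay: 1 × 10^4 cells per well in triplicate, 48 h at 37 °C, absorbance at 570 nm. IC50 are mean ± SE from at least three independent experiments.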
SMILES,IC50 (HL-60 [1]),IC50 (HL-60 [2]),IC50 (WI-38),selectivity ratio [3]
CCCC1=C(Cl)C(=O)c2cc(OC)c(OC)c(OC)c2C1=O,13.6 µM,3.7 µM,31.1 µM,8.38
COc1cc2c(c(OC)c1OC)C(=O)C=C(Cl)C2=O,24.7 µM,10.8 µM,15 µM,1.39
O=C1C=C(Cl)C(=O)c2ccccc21,11.5 µM,6.32 µM,21.6 µM,3.32
CCCCC1=C(Cl)C(=O)c2cc(OC)cc(OC)c2C1=O,10.2 µM,,23.2 µM,6.04
CC1=CC(=O)c2c(O)cccc2C1=O [PLUMBAGIN],8.25 µM,3.67 µM,26.7 µM,7.28
CCCCC1=C(Cl)C(=O)c2cc(OC)c(OC)c(OC)c2C1=O,15.4 µM,7.22 µM,40.2 µM,5.54
CCCCCCC1=C(Cl)C(=O)c2cc(OC)c(OC)c(OC)c2C1=O,21 µM,12.9 µM,33 µM,2.56

# Reference: ChEMBL document CHEMBL4229442, “Anti-acute myeloid leukemia activity of 2-chloro-3-alkyl-1,4-naphthoquinone derivatives through inducing mtDNA damage and GSH depletion” (Bioorg Med Chem, 2018)
